Calls of active or inactive are those of the source. No cut-off for these calls is given here.
How the values were obtained:
[1] = biological target: T1, Glutamate NMDA receptor; GRIN1/GRIN2A (Homo sapiens, UniProt Q05586+Q12879); assay: Positive allosteric modulation of GluN1/GluN2A NMDAR (unknown origin) expressed in Dox-inducible cells measured every 5 mins by BD calcium indicator dye based-fluorescence analysis in presence of glutamate/glycine; format: cell-based
How it was run: (§1)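 GluN2A-containing NMDAR cell line, harvested, seeded, doxycycline 2 µg/mL overnight with 500 µM ketamine for protection, then washed and loaded with calcium dye for 50 min. Compound added at 2x concentration in 2x EC30 Glu (EC30 set daily from Glu dose-response); saturating Gly throughout; fluorescence recorded over 5 min.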

[2] = biological target: T2, Glutamate receptor 2 (Homo sapiens, UniProt P42262); assay: Positive allosteric modulation of human GluA2 AMPAR flip isomer expressed in Dox-inducible cells measured every 5 mins by BD calcium indicator dye based-fluorescence analysis in presence of glutamate; format: cell-based
T2 sequence (P42262 whole entry): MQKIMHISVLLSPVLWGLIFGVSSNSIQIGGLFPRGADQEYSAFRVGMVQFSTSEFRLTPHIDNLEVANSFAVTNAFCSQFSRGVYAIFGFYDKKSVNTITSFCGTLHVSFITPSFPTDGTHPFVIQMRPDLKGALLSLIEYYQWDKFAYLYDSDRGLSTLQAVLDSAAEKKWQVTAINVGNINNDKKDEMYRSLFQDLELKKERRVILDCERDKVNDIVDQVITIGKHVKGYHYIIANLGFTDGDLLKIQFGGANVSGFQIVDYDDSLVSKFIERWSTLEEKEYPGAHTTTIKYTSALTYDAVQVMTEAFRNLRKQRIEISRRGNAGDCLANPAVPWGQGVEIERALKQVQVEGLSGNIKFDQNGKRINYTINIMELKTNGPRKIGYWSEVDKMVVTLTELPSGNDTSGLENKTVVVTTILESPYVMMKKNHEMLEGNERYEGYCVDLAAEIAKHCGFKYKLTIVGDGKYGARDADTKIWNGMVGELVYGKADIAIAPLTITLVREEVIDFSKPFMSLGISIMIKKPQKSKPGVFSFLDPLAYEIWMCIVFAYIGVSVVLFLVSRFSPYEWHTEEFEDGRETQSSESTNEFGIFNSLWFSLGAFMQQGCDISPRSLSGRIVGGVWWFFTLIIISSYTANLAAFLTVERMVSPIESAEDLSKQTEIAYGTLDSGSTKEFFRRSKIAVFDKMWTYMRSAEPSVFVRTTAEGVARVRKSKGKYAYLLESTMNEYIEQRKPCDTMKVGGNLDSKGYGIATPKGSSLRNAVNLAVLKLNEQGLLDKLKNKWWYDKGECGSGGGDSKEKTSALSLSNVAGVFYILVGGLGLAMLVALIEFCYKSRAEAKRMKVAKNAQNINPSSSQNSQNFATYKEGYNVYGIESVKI

[3] = biological target: T2, Glutamate receptor 2; assay: Positive allosteric modulation of human GluA2 AMPAR flip isomer expressed in Dox-inducible cells at 125 uM measured every 5 mins by BD calcium indicator dye based-fluorescence analysis in presence of glutamate; format: cell-based
[4] = biological target: T2, Glutamate receptor 2; assay: Positive allosteric modulation of human GluA2 AMPAR flop isomer expressed in Dox-inducible cells measured every 5 mins by BD calcium indicator dye based-fluorescence analysis in presence of glutamate; format: cell-based
[5] = biological target: T2, Glutamate receptor 2; assay: Positive allosteric modulation of human GluA2 AMPAR flop isomer expressed in Dox-inducible cells at 125 uM measured every 5 mins by BD calcium indicator dye based-fluorescence analysis in presence of glutamate; format: cell-based
[6] = biological target: Ionotropic glutamate receptor NMDA 1/2C (Homo sapiens, UniProt Q05586+Q14957); assay: Positive allosteric modulation of GluN1/GluN2C NMDAR (unknown origin) expressed in Dox-inducible cells by BD calcium indicator dye based-fluorescence analysis in presence of glutamate/glycine
Ionotropic glutamate receptor NMDA 1/2C, sequence (Q14957 whole entry, other chains not shown): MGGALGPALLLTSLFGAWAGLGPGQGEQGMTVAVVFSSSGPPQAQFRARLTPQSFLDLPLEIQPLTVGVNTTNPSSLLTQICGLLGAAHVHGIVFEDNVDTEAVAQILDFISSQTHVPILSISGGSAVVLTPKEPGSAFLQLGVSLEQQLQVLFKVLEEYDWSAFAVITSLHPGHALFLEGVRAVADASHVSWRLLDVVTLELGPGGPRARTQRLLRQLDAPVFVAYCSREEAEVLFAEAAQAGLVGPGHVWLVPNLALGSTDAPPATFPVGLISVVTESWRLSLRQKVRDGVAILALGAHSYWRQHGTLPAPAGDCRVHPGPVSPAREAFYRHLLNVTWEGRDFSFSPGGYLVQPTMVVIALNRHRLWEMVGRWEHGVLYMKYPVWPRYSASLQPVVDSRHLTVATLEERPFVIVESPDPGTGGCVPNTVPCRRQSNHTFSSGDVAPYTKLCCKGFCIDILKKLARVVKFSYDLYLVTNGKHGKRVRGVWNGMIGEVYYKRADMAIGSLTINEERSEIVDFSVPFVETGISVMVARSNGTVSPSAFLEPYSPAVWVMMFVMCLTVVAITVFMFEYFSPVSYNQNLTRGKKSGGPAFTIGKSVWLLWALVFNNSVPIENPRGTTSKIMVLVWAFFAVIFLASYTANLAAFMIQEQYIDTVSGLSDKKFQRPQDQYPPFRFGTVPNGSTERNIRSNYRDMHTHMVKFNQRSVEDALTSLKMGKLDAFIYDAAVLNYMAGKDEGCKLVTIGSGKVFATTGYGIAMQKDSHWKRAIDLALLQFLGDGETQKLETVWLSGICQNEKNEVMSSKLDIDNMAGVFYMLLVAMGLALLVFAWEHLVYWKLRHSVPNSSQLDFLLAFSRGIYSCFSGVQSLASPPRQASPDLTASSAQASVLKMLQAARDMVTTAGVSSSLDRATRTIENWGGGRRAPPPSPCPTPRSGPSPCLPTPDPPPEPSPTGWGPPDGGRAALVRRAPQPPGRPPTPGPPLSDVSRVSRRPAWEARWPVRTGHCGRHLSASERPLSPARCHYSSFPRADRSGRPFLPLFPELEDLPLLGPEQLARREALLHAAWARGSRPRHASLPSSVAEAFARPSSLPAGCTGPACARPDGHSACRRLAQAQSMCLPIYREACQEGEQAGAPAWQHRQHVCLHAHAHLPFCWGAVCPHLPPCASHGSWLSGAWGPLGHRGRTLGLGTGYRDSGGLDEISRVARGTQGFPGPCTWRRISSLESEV

[7] = biological target: Ionotropic glutamate receptor NMDA 1/2D (Homo sapiens, UniProt O15399+Q05586); assay: Positive allosteric modulation of GluN1/GluN2D NMDAR (unknown origin) expressed in Dox-inducible cells by BD calcium indicator dye based-fluorescence analysis in presence of glutamate/glycine
Ionotropic glutamate receptor NMDA 1/2D, sequence (O15399 whole entry, other chains not shown): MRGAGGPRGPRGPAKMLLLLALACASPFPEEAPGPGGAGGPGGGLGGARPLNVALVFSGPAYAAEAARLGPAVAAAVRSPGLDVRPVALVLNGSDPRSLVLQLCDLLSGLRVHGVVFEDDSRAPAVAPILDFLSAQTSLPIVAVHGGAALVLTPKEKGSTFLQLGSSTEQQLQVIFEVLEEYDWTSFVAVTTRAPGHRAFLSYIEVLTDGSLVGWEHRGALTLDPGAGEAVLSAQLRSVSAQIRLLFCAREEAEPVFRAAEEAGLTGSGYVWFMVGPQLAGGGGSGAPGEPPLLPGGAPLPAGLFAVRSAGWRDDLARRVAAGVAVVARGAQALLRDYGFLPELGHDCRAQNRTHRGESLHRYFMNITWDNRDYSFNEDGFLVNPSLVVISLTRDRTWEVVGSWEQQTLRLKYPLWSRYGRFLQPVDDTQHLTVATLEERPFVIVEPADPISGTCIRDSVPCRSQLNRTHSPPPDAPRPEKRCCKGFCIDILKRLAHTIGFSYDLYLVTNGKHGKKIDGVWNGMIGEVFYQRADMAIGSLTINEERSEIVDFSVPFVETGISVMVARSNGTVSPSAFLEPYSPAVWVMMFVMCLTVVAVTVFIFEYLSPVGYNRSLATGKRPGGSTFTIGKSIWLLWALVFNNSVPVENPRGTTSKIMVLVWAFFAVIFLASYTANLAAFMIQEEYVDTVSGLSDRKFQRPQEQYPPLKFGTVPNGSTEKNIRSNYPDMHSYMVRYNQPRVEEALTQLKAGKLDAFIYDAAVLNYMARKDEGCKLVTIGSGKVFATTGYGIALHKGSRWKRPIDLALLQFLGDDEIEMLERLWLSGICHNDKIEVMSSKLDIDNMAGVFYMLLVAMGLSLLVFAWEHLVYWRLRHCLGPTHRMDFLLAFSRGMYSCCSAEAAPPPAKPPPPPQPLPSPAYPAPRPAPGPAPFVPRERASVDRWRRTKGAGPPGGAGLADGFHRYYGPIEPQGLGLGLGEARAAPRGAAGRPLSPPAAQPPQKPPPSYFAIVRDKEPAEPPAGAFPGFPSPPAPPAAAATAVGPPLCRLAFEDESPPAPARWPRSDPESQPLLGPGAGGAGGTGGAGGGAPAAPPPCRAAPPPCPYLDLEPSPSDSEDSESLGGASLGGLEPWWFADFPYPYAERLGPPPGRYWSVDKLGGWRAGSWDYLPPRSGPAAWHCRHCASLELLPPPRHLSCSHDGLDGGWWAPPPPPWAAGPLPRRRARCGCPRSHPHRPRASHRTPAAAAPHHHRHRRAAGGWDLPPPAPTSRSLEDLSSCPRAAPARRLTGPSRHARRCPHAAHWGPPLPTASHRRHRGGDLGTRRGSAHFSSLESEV

[8] = tested on: human MDR1 (P-gp); assay: Efflux ratio of permeability from basolateral to apical over apical to basolateral side in MDCK cells expressing human MDR1; format: ADME, cell-based, Canis lupus familiaris; settings: dog
[9] = Plasma protein binding in mouse; format: ADME, cell-free; settings: read-out: PPB (converted)
[10] = Protein binding in mouse brain; format: ADME, tissue-based; settings: read-out: PB (converted)
[11] = Blood clearance in mouse at 0.3 mg/kg, iv; format: ADME, organism-based
[12] = Half life in mouse at 0.3 mg/kg, iv; format: ADME, organism-based; settings: in vivo
[13] = Oral bioavailability in mouse at 10 mg/kg; format: ADME, organism-based; settings: in vivo
[14] = tested on: Plasma; assay: Fraction unbound in mouse plasma at 10 mg/kg, po measured at 1 hr; format: ADME, organism-based; settings: in vivo
[15] = biological target: T1, Glutamate NMDA receptor; GRIN1/GRIN2A; assay: Positive allosteric modulation of GluN1/GluN2A NMDAR (unknown origin) expressed in Dox-inducible cells at 125 uM measured every 5 mins by BD calcium indicator dye based-fluorescence analysis in presence of glutamate/glycine; format: cell-based; how it was run: as §1
[16] = biological target: Glutamate NMDA receptor; GRIN1/GRIN2B (Homo sapiens) (UniProt Q05586+Q13224); assay: Positive allosteric modulation of GluN1/GluN2B NMDAR (unknown origin) expressed in Dox-inducible cells at 125 uM measured every 5 mins by BD calcium indicator dye based-fluorescence analysis in presence of glutamate/glycine; format: cell-based
How it was run: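 Doxycycline-induced (2 µg/mL, overnight, 500 µM ketamine) GluN2B-containing NMDAR cells, loaded with calcium dye for 50 min; compound added at 2x in 2x EC30 Glu, with saturating Gly; fluorescence recorded over 5 min. Max potentiation at 125 µM reported where no EC50 obtained; 30% denotes baseline (EC30 Glu).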

[17] = species: Homo sapiens; assay: Selectivity ratio of EC50 for human GluA2 AMPAR flip isomer to EC50 for GluN1/GluN2A NMDAR (unknown origin) expressed in Dox-inducible cells; format: cell-based
[18] = species: Homo sapiens; assay: Selectivity ratio of EC50 for human GluA2 AMPAR flop isomer to EC50 for GluN1/GluN2A NMDAR (unknown origin) expressed in Dox-inducible cells; format: cell-based
[19] = Lipophilicity, logD of the compound at pH 7.4; format: physicochemical; settings: buffer
[20] = biological target: T1, Glutamate NMDA receptor; GRIN1/GRIN2A; assay: Positive allosteric modulation of GluN1/GluN2A NMDAR (unknown origin) expressed in CHO cells assessed as slowing of deactivation kinetics at 100 uM by whole-cell voltage clamp electrophysiological analysis; format: cell-based
How it was run: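 Automated patch clamp of CHO cells expressing GluN1/GluN2A; sealed in high Mg2+ buffer, recorded whole-cell in zero Mg2+. Preincubation with PAM at 100 µM (or DMSO) plus 100 µM glycine for several minutes, then rapid switch to 100 µM glutamate and back. Tau from monoexponential fit of current decay; fold deactivation = PAM tau / vehicle tau.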

[21] = biological target: T1, Glutamate NMDA receptor; GRIN1/GRIN2A; assay: Positive allosteric modulation of GluN1/GluN2A NMDAR (unknown origin) expressed in CHO cells assessed as slowing of deactivation kinetics at 10 uM by whole-cell voltage clamp electrophysiological analysis; format: cell-based

Row | EC50 [1] [µM] | EC50 [2] [µM] | %max [3] [%] | EC50 [4] [µM] | %max [5] [%] | efflux ratio [8] | %max [15] [%] | SMILES | also measured
1 | 0.021 | 9.1 | 84 | 5.5 | 88 | 1.1 | – | N#C[C@@H]1C[C@H]1c1c(C(F)(F)F)sc2nc(Cn3nc(C(F)(F)F)cc3Cl)cc(=O)n12 | EC50 [6]: 7.4 µM; EC50 [7]: 6.2 µM; fraction unbound [9]: 0.06; fraction unbound [10]: 0.014; clearance [11]: 26 mL/min/kg; half-life [12]: 4 h; bioavailability [13]: 24%; Cp(f) [14]: 17 nM
2 | 0.436 | 37 | 8 | 73.2 | 16 | 11 | 120 | CCNC(=O)c1c(C)sc2nc(Cn3nc(C(F)(F)F)cc3Cl)cc(=O)n12 | Ratio EC50 [17]: 100
3 | 9.34 | 35.2 | 51 | 23.7 | 71 | – | 91 | CCCCc1nn2c(=O)cc(CN(CC)c3ccccc3)nc2s1 | %max [16]: 40%
4 | 0.06 | 43.1 | 75 | 13 | 22 | – | 143 | C=C(C)c1c(C)sc2nc(CN(CC)c3ccc(F)cc3)cc(=O)n12 | Ratio EC50 [18]: > 100
5 | 0.088 | – | 13 | 9.4 | 55 | 1.1 | 173 | CCN(Cc1cc(=O)n2c(C(C)=O)c(C)sc2n1)c1ccc(F)cc1 | Ratio EC50 [18]: 100
6 | 0.9 | 3.3 | 92 | 0.83 | 99 | 1.4 | 150 | CCN(Cc1cc(=O)n2nc(C)sc2n1)c1ccc(F)cc1 | %max [16]: 48%; logD [19]: 2.9
7 | 8.5 | – | 11 | – | 15 | 2 | 77 | CCNC(=O)c1c(C)sc2nc(COc3ccc(F)cc3)cc(=O)n12 | Activity [20]: inactive
8 | 0.159 | 10.5 | 72 | 0.572 | 75 | 0.9 | 168 | CCN(Cc1cc(=O)n2c(CCO)c(C)sc2n1)c1ccc(F)cc1 | –
9 | 0.0295 | 0.702 | 91 | 0.073 | 93 | 5.3 | 151 | Cc1sc2nc(Cn3nc(C(F)(F)F)cc3Cl)cc(=O)n2c1[C@@H]1C[C@H]1C#N | –
10 | 0.093 | – | 10 | – | 28 | 5.1 | 184 | CCNC(=O)c1c(C)sc2nc(CN(CC)c3ccc(F)cc3)cc(=O)n12 | Activity [21]: Active
11 | 0.394 | 34 | 35 | 9.8 | 31 | 0.8 | 168 | CCN(Cc1cc(=O)n2c(C3CC3)c(C)sc2n1)c1ccc(F)cc1 | –
12 | 62.2 | 32.9 | 10 | 53.7 | 8 | 25 | 71 | CCNC(=O)c1c(C)sc2nc(Cc3cccc(C#N)c3)cc(=O)n12 | –
13 | 0.9 | 32.6 | 38 | 1.1 | 23 | 3.6 | 160 | Cc1sc2nc(Cc3cccc(C#N)c3F)cc(=O)n2c1C1CC1CO (racemic) | –

Row | SMILES | EC50 [1] [µM] | EC50 [2] [µM] | %max [3] [%] | EC50 [4] [µM] | %max [5] [%] | efflux ratio [8] | %max [15] [%] | also measured
14 | CCN(Cc1cc(=O)n2nc(C)sc2n1)c1ccccc1 | 1.9 | 7.5 | 84 | 2 | 95 | – | 150 | %max [16]: 35%
